According to ChEMBL document CHEMBL3392964, “Design, synthesis, and evaluation of novel imidazo[1,2-a][1,3,5]triazines and their derivatives as focal adhesion kinase inhibitors with antitumor activity” (J Med Chem, 2015):
Calls of active or inactive are those of the source. The rule behind the calls is not given here.

Columns and labels:
[1] = target: Focal adhesion kinase 1 (Homo sapiens, UniProt Q05397); experiment: Inhibition of FAK (unknown origin) using ULight-poly GT as substrate after 1.6 hrs by TR-FRET assay
Sequence of Focal adhesion kinase 1 (Q05397 whole entry): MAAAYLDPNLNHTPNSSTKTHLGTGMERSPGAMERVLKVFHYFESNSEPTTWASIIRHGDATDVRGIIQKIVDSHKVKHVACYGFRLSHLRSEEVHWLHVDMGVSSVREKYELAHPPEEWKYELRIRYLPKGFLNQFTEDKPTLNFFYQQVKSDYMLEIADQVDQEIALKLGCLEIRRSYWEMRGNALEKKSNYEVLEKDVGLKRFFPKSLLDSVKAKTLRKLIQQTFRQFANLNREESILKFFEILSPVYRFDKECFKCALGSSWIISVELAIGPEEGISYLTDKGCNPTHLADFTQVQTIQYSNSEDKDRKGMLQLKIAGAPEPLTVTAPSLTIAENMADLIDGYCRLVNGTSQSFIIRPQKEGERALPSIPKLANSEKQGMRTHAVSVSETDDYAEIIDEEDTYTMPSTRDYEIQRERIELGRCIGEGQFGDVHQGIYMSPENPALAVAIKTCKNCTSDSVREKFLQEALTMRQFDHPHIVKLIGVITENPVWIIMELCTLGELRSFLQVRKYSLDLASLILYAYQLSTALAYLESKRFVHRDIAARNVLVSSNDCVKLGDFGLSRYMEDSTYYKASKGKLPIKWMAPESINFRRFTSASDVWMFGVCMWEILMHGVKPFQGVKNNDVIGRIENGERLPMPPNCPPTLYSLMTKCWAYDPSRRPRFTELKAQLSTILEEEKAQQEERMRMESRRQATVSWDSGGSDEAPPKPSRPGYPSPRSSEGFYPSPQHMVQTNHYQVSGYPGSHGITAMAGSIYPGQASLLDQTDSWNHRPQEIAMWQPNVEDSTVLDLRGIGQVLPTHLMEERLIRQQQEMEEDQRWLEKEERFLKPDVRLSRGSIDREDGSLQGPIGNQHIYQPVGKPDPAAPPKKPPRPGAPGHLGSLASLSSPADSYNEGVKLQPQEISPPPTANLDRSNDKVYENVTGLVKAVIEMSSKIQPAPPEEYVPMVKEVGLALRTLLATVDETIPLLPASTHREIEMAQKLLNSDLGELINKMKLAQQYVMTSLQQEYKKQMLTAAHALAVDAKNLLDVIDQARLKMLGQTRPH

[2] = test system: U-87 MG; experiment: Reduction of cell adherence in human U87MG cells after 30 mins by toluidine blue staining-based […]; assay type: functional; details: U-87MG ATCC
Outline: (§1)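 U87-MG cells grown in 10% serum, trypsinised, diluted to 100 000 cells/mL in 10% serum medium, then treated 30 min with compound or DMSO. 20 000 cells per well allowed to attach 1 h. Fixed in 4% paraformaldehyde 30 min, stained with 0.1% toluidine blue in 4% PFA 30 min, washed, OD read at 620 nm for attached cells.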

[3] = test system: U-87MG ATCC; experiment: Antimigratory activity in human U87MG cells after 30 mins by boyden chamber assay; assay type: functional, cell-based
[4] = test system: MDA-MB-231; experiment: Inhibition of colony formation in human MDA-MB-231 cells after 2 weeks by crystal violet staining-based assay; assay type: functional, cell-based; details: for IC50: MDA-MB-231, 336 h
Outline: (§2)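 Seeding: 250 cells per well for HCT-116, 300 for U87MG, MDA-MB-231 and PC-3; incubated overnight, then exposed to a range of concentrations for 2 weeks. Fixed in 4% paraformaldehyde 30 min at room temperature, stained with 0.1% crystal violet. Colonies over 50 cells counted; colony formation rate calculated; IC50 by nonlinear regression.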

[5] = test system: U-87MG ATCC; experiment: Antimigratory activity in human U87MG cells at 4 uM […] by transwell membrane assay; assay type: functional, cell-based
[6] = Antiproliferative activity against human HCT116 cells after 48 hrs by WST-1 assay; assay type: functional, cell-based; details: HCT-116, 48 h
Outline: (§3)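 Exponentially growing cells in DMEM/10% FBS seeded at 5 × 10^3 per well, left overnight, then exposed 48 h to compounds diluted from DMSO; WST-1 added for 2 h, absorbance at 450 nm (reference 620 nm); viability as ratio to DMSO controls; three independent experiments, triplicate points; IC50 by nonlinear regression (log inhibitor vs normalized response, variable slope).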

[7] = test system: MDA-MB-231; experiment: Antiproliferative activity against human MDA-MB-231 cells after 48 hrs by WST-1 assay; assay type: functional, cell-based; details: MDA-MB-231, 48 h; outline: as §3
[8] = Antiproliferative activity against human U87MG cells after 48 hrs by WST-1 assay; assay type: functional, cell-based, U-87MG ATCC; details: U-87 MG; outline: as §3
[9] = (§4) Inhibition of colony formation in human U87MG cells after 2 weeks by crystal violet staining-based assay; assay type: functional, cell-based, U-87MG ATCC; details: U-87 MG, 336 h; outline: as §2
[10] = Antiproliferative activity against human PC3 cells after 48 hrs by WST-1 assay; assay type: functional, cell-based; details: PC-3, 48 h; outline: as §3
[11] = (§5) Inhibition of colony formation in human PC3 cells after 2 weeks by crystal violet staining-based assay; assay type: functional, cell-based; details: PC-3, 336 h; outline: as §2
[12] = (§6) Inhibition of colony formation in human HCT116 cells after 2 weeks by crystal violet staining-based assay; assay type: functional, cell-based; details: HCT-116, 336 h; outline: as §2
[13] = test system: U-87MG ATCC; experiment: Antimigratory activity in human U87MG cells at 2 uM […] by transwell membrane assay; assay type: functional, cell-based
[14] = test system: U-87MG ATCC; experiment: as §4; assay type: functional, cell-based; outline: as §2
[15] = test system: PC-3; experiment: as §5; assay type: functional, cell-based; outline: as §2
[16] = test system: HCT-116; experiment: as §6; assay type: functional, cell-based; outline: as §2
[17] = test system: HCT-116; experiment: Induction of apoptosis in human HCT116 cells assessed as necrotic cells at 0.4 uM after 24 hrs by Annexin V-PE/7-AAD staining-based FACS analysis (reference value: 0.885%); assay type: functional
[18] = Antimigratory activity in human U87MG cells at 0.4 uM […] by transwell membrane assay; assay type: functional, U-87MG ATCC
[19] = Cell cycle arrest in human HCT116 cells at < 0.4 uM after 24 hrs by propidium iodide staining-based flow cytometry; assay type: functional; details: HCT-116
Outline: (§7)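 Cells plated at 10^5 per well, left overnight, then exposed 24 h to compound or vehicle; stained 15 min at 37 °C with propidium iodide/Triton buffer; DNA content by flow cytometry, phase distribution fitted by Dean–Jett–Fox; HCT-116 at 0.3–0.5 μM, U87-MG at 0.3–3 μM; significance by unpaired Student's t test; one representative experiment.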

[20] = test system: HCT-116; experiment: Induction of apoptosis in human HCT116 cells assessed as viable cells at 0.4 uM after 24 hrs by Annexin V-PE/7-AAD staining-based FACS analysis (reference value: 93.2%); assay type: functional; details: HCT-116, 24 h, read-out: Activity
[21] = test system: HCT-116; experiment: Induction of apoptosis in human HCT116 cells assessed as late apoptotic cells at 0.4 uM after 24 hrs by Annexin V-PE/7-AAD staining-based FACS analysis (reference value: 1.22%); assay type: functional
[22] = test system: U-87MG ATCC; experiment: Antiinvasive activity in human U87MG cells after 30 mins by boyden chamber assay; assay type: functional, cell-based
[23] = test system: HCT-116; experiment: Induction of apoptosis in human HCT116 cells at < 0.4 uM after 24 hrs by Annexin V-PE/7-AAD staining-based FACS analysis; assay type: functional, cell-based
[24] = test system: U-87 MG; experiment: Induction of apoptosis in human U87MG cells assessed as late apoptotic cells at 0.3 uM after 24 hrs by Annexin V-PE/7-AAD staining-based FACS analysis (reference value: 1.59%); assay type: functional, U-87MG ATCC
[25] = Cell cycle arrest in human U87MG cells at < 0.3 uM after 24 hrs by propidium iodide staining-based flow cytometry; assay type: functional; details: U-87MG ATCC; outline: as §7
[26] = test system: U-87 MG; experiment: Induction of apoptosis in human U87MG cells assessed as viable cells at 0.3 uM after 24 hrs by Annexin V-PE/7-AAD staining-based FACS analysis (reference value: 96.7%); assay type: functional, U-87MG ATCC; details: read-out: Activity
[27] = test system: U-87 MG; experiment: Induction of apoptosis in human U87MG cells assessed as necrotic cells at 0.3 uM after 24 hrs by Annexin V-PE/7-AAD staining-based FACS analysis (reference value: 1.06%); assay type: functional, U-87MG ATCC
[28] = test system: U-87 MG; experiment: Induction of apoptosis in human U87MG cells assessed as early apoptotic cells at 0.3 uM after 24 hrs by Annexin V-PE/7-AAD staining-based FACS analysis (reference value: 0.691%); assay type: functional, U-87MG ATCC
[29] = test system: HCT-116; experiment: Induction of apoptosis in human HCT116 cells assessed as early apoptotic cells at 0.4 uM after 24 hrs by Annexin V-PE/7-AAD staining-based FACS analysis (reference value: 4.68%); assay type: functional
[30] = Cell cycle arrest in human HCT116 cells assessed as accumulation at S phase at 0.4 uM after 24 hrs by propidium iodide staining-based flow cytometry (reference value: 17.7%); assay type: functional; details: HCT-116; outline: as §7
[31] = Antiinvasive activity in human U87MG cells after 24 hrs by matrigel assay; assay type: functional, U-87MG ATCC
Outline: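 U-87MG pre-exposed 24 h to compound or DMSO in 3% FBS, then 4 × 10^4 cells seeded in upper chamber of impedance-based CIM-16 plate (8 μm pore membrane) coated with Matrigel/collagen; lower chamber 10% FBS; cell index monitored at 37 °C, 5% CO2 for 12 h; slope (1/h) over set interval, DMSO slope set to 100; duplicate wells, repeated twice.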

[32] = test system: U-87 MG; experiment: Reduction of cell adherence in human U87MG cells at 0.5 uM after 30 mins by toluidine blue staining-based […]; assay type: functional, U-87MG ATCC; design: scale not given: the % may be the effect or the level left; outline: as §1
[33] = Cell cycle arrest in human HCT116 cells assessed as accumulation at G0/G1 phase at 0.4 uM after 24 hrs by propidium iodide staining-based flow cytometry (reference value: 63.8%); assay type: functional; details: HCT-116; outline: as §7
[34] = Cell cycle arrest in human HCT116 cells assessed as accumulation at G2/M phase at 0.4 uM after 24 hrs by propidium iodide staining-based flow cytometry (reference value: 14.6%); assay type: functional; details: HCT-116; outline: as §7

COc1cc(Nc2nc(Cc3ccccc3NS(C)(=O)=O)nc3nccn23)cc(OC)c1OC
IC50 [1]: 840 nM

COC(=O)c1ccccc1Nc1nc(Nc2ccc(CN)cc2)n2ccnc2n1
IC50 [1]: 280 nM

COc1cc(NC2=Nc3nccn3C(Cc3ccccc3NC(C)=O)N2)cc(OC)c1OC (stereo not drawn)
IC50 [1]: 8910 nM

COC(=O)c1ccccc1Nc1nc(Nc2cc(OC)c(OC)c(OC)c2)n2ccnc2n1
IC50 [1]: 570 nM

CNC(=O)c1ccccc1Nc1nc(Nc2ccc(C#N)cc2)nc2nccn12
IC50 [1]: 710 nM

CNC(=O)c1ccccc1Nc1nc(Nc2cc(OC)c(OC)c(OC)c2)nc2nccn12
Activity [2]: Dose-dependent effect | Activity [3]: Dose-dependent effect | IC50 [4]: 3900 nM | Activity [5]: Active | IC50 [6]: 950 nM | IC50 [7]: > 10000 nM | IC50 [8]: 4200 nM | IC50 [9]: 220 nM | IC50 [10]: 350 nM | IC50 [11]: 990 nM | IC50 [12]: 760 nM | IC50 [1]: 230 nM

CNC(=O)c1ccccc1Nc1nc(Nc2ccc(N3CCOCC3)cc2OC)nc2nccn12
Activity [13]: Active | Activity [2]: Dose-dependent effect | Activity [3]: Dose-dependent effect | inhibition [4]: Dose-dependent effect | IC50 [4]: > 10000 nM | IC50 [6]: 340 nM | IC50 [7]: > 10000 nM | IC50 [8]: 2310 nM | inhibition [14]: Dose-dependent effect | IC50 [9]: 1400 nM | IC50 [10]: 270 nM | inhibition [15]: Dose-dependent effect | IC50 [11]: 630 nM | IC50 [12]: 20 nM | inhibition [16]: Dose-dependent effect | IC50 [1]: 330 nM

CNC(=O)c1ccccc1Cc1nc(Nc2cc(OC)c(OC)c(OC)c2)nc2nccn12
IC50 [1]: 180 nM

CNC(=O)c1ccccc1Nc1nc(Nc2ccc(CN)cc2)nc2nccn12
Activity [2]: Dose-dependent effect | Activity [17]: 3.03% | Activity [18]: 66.4% | Activity [3]: Dose-dependent effect | inhibition [4]: Dose-dependent effect | IC50 [4]: 520 nM | Activity [19]: Active | viability at 0.4 µM [20]: 88.7% | Activity [21]: 4.06% | Activity [22]: Dose-dependent effect | IC50 [6]: 310 nM | Activity [23]: inactive | IC50 [7]: 1080 nM | IC50 [8]: 370 nM | inhibition [14]: Dose-dependent effect | IC50 [9]: 220 nM | Activity [24]: 0.755% | Activity [25]: Active | viability at 0.3 µM [26]: 96.6% | Activity [27]: 1.26% | Activity [28]: 1.37% | IC50 [10]: 1270 nM | inhibition [15]: Dose-dependent effect | IC50 [11]: 1400 nM | Activity [29]: 4.24% | Activity [30]: 12.8% | IC50 [12]: 120 nM | inhibition [16]: Dose-dependent effect | Activity [31]: 50% | Activity [32]: 50% | Activity [33]: 24.4% | Activity [34]: 61% | IC50 [1]: 120 nM

CNC(=O)c1ccccc1Nc1nc(Nc2ccc(CN)cc2)n2ccnc2n1
IC50 [1]: 220 nM

COC(=O)c1ccccc1Cc1nc(Nc2cc(OC)c(OC)c(OC)c2)nc2nccn12
IC50 [1]: 370 nM

COC(=O)c1ccccc1Nc1nc(Nc2ccc(CN)cc2)nc2nccn12
IC50 [1]: 240 nM

COC(=O)c1ccccc1Nc1nc(Nc2ccc(N3CCOCC3)cc2OC)nc2nccn12
IC50 [1]: 370 nM

COC(=O)c1ccccc1Nc1nc(Nc2cc(OC)c(OC)c(OC)c2)nc2nccn12
IC50 [1]: 280 nM

C=COC(=O)NCc1ccc(Nc2nc(Nc3ccccc3C(=O)NC)nc3nccn23)cc1
IC50 [1]: 880 nM

COC(=O)c1ccccc1Nc1nc(Nc2ccc(N3CCOCC3)cc2OC)n2ccnc2n1
IC50 [1]: 570 nM

CNC(=O)c1ccccc1Nc1nc(Nc2ccc(N3CCOCC3)cc2OC)n2ccnc2n1
IC50 [1]: 510 nM

C=COC(=O)NCc1ccc(Nc2nc(Nc3ccccc3C(=O)OC)n3ccnc3n2)cc1
IC50 [1]: 500 nM

C=COC(=O)NCc1ccc(Nc2nc(Nc3ccccc3C(=O)OC)nc3nccn23)cc1
IC50 [1]: 1050 nM

CS(=O)(=O)Nc1ccccc1Nc1nc(Nc2ccc(C#N)cc2)nc2nccn12
IC50 [1]: 920 nM

CNC(=O)c1ccccc1Nc1nc(Nc2cc(OC)c(OC)c(OC)c2)n2ccnc2n1
IC50 [1]: 310 nM

CNC(=O)c1ccccc1Nc1nc(Nc2ccc(C#N)cc2)n2ccnc2n1
IC50 [1]: 1120 nM

CS(=O)(=O)Nc1ccccc1Nc1nc(Nc2ccc(C#N)cc2)n2ccnc2n1
IC50 [1]: 1730 nM

COC(=O)c1cccc(Nc2nc(Nc3cc(OC)c(OC)c(OC)c3)n3ccnc3n2)c1
IC50 [1]: 1200 nM

COC(=O)c1cccc(Nc2nc(Nc3cc(OC)c(OC)c(OC)c3)nc3nccn23)c1
IC50 [1]: 870 nM
